Results published in ChEMBL document CHEMBL1148232, “Inhibitory activities against topoisomerase I and II by polyhydroxybenzoyl amide derivatives and their structure-activity relationship” (Bioorg Med Chem Lett, 2004).

Legend:
[1] = biological target: T1, DNA topoisomerase II (Homo sapiens, UniProt P11388+Q02880); experiment: Inhibitory concentration against relaxation activity of DNA topoisomerase II by detecting the conversion of supercoiled pBR322 DNA to its relaxed form; format: protein assay
[2] = biological target: T2, DNA topoisomerase 1 (Homo sapiens, UniProt P11387); experiment: Inhibitory concentration against relaxation activity of DNA topoisomerase I by detecting the conversion of supercoiled pBR322 DNA to its relaxed form
T2 sequence (P11387 whole entry): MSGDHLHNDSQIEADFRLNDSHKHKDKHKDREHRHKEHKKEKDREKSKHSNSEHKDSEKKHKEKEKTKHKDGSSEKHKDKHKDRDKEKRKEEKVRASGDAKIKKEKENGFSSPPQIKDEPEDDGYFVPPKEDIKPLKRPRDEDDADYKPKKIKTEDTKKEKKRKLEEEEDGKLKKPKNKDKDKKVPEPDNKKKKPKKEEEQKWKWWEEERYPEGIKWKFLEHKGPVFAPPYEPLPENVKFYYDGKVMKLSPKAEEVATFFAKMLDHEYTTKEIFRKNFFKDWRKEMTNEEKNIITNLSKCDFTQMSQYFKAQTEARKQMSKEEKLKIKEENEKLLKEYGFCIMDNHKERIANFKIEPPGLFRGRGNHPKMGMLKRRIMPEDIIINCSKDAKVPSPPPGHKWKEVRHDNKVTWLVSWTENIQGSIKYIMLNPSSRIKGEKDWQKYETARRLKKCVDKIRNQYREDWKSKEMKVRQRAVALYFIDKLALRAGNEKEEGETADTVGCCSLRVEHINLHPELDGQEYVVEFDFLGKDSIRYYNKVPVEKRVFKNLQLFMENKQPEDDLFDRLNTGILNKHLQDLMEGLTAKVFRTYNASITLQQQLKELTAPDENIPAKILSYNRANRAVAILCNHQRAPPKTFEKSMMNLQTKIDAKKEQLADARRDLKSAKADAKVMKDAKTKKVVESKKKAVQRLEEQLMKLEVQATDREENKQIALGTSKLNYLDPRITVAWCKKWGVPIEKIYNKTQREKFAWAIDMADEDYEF

[3] = system: HeLa; experiment: Concentration required to inhibit S phase and G2/M phase in HeLa cells; format: functional, cell-based; settings: Homo sapiens
Procedure, shortened: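 HeLa cells cultured with compound, then cell-cycle progression analysed by flow cytometry; read-out was the percentage of cells in the G0/G1, S and G2/M phases.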

[4] = system: HeLa; experiment: Growth inhibitory concentration of compound was determined against HeLa cells by alamar blue assay; format: functional; settings: Homo sapiens
[5] = biological target: T2, DNA topoisomerase 1; experiment: Inhibition of relaxation activities of DNA topoisomerase I with respect to pBR322 DNA
Procedure, shortened: (§1)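 Ki from Lineweaver–Burk plots: the rate of relaxation of supercoiled pBR322 DNA by the topoisomerase was measured across a range of DNA substrate concentrations, with and without inhibitor.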

[6] = biological target: T1, DNA topoisomerase II; experiment: Inhibition of relaxation activities of DNA topoisomerase II with respect to pBR322 DNA; format: protein assay; procedure, shortened: as §1

Row | SMILES | IC50 [2] [µM] | further results
1 | O=C(Nc1ccc(NC(=O)c2cc(O)c(O)c(O)c2)cc1)c1cc(O)c(O)c(O)c1 | 1.4 | IC50 [1]: 0.15 µM
2 | O=C(Nc1ccccc1)c1cc(O)c(O)c(O)c1 | > 100 | –
3 | O=C(Nc1ccccc1NC(=O)c1ccc(O)cc1)c1ccc(O)cc1 | > 100 | –
4 | CC(=O)Oc1ccc(C(=O)Nc2ccccc2NC(=O)c2ccc(OC(C)=O)cc2)cc1 | > 100 | –
5 | O=C(Nc1nc2ccccc2s1)c1ccc(O)c(O)c1 | 16.9 | –
6 | O=C(Nc1nc2ccccc2s1)c1cc(O)c(O)c(O)c1 | 8.2 | –
7 | COc1cc([C@@H]2c3cc4c(cc3[C@@H](O[C@@H]3O[C@@H]5CO[C@@H](C)O[C@H]5[C@H](O)[C@H]3O)[C@H]3COC(=O)[C@H]23)OCO4)cc(OC)c1O [ETOPOSIDE] | – | Concentration [3]: 2 µM; GI50 [4]: 40 µM
8 | O=C(Nc1ccccc1NC(=O)c1ccc(O)c(O)c1)c1ccc(O)c(O)c1 | 6.4 | –
9 | CC(=O)Oc1ccc(C(=O)Nc2ccc(NC(=O)c3ccc(OC(C)=O)cc3)cc2)cc1 | > 100 | –
10 | O=C(Nc1cccc(NC(=O)c2cc(O)c(O)c(O)c2)c1)c1cc(O)c(O)c(O)c1 | 1.6 | IC50 [1]: 0.22 µM
11 | CC[C@@]1(O)C(=O)OCc2c1cc1n(c2=O)Cc2cc3ccccc3nc2-1 [CAMPTOTHECIN] | – | Concentration [3]: 0.1 µM; GI50 [4]: 0.6 µM
12 | CC(=O)Oc1cc(C(=O)Nc2cccc(NC(=O)c3cc(OC(C)=O)c(OC(C)=O)c(OC(C)=O)c3)c2)cc(OC(C)=O)c1OC(C)=O | 11.2 | –
13 | CC(=O)Oc1ccc(C(=O)Nc2cccc(NC(=O)c3ccc(OC(C)=O)cc3)c2)cc1 | > 100 | –
14 | O=C(Nc1cccc(NC(=O)c2ccc(O)c(O)c2)c1)c1ccc(O)c(O)c1 | 10 | –
15 | CC(=O)Oc1cc(C(=O)Nc2ccc(NC(=O)c3cc(OC(C)=O)c(OC(C)=O)c(OC(C)=O)c3)cc2)cc(OC(C)=O)c1OC(C)=O | 8.6 | –
16 | O=C(Nc1cccc(NC(=O)c2ccc(O)cc2)c1)c1ccc(O)cc1 | > 100 | –
17 | CC(=O)Oc1cc(C(=O)Nc2ccccc2NC(=O)c2cc(OC(C)=O)c(OC(C)=O)c(OC(C)=O)c2)cc(OC(C)=O)c1OC(C)=O | 4.7 | –
18 | O=C(Nc1nc2ccccc2s1)c1ccc(O)cc1 | > 100 | –
19 | CC(=O)Oc1ccc(C(=O)Nc2ccc(NC(=O)c3ccc(OC(C)=O)c(OC(C)=O)c3)cc2)cc1OC(C)=O | > 100 | –
20 | O=C(Nc1ccccc1NC(=O)c1ccccc1)c1ccccc1 | > 100 | –
21 | O=C(Nc1ccccc1NC(=O)c1cc(O)c(O)c(O)c1)c1cc(O)c(O)c(O)c1 | 0.9 | IC50 [1]: 0.09 µM; GI50 [4]: 30 µM; Ki [5]: 0.4 µM; Ki [6]: 0.0741 µM
22 | O=C(Nc1ccc(NC(=O)c2ccc(O)cc2)cc1)c1ccc(O)cc1 | > 100 | –
23 | CC(=O)Oc1ccc(C(=O)Nc2cccc(NC(=O)c3ccc(OC(C)=O)c(OC(C)=O)c3)c2)cc1OC(C)=O | 43.2 | –
24 | O=C(Nc1ccc(NC(=O)c2ccc(O)c(O)c2)cc1)c1ccc(O)c(O)c1 | 2.6 | –
25 | CC(=O)Oc1ccc(C(=O)Nc2ccccc2NC(=O)c2ccc(OC(C)=O)c(OC(C)=O)c2)cc1OC(C)=O | 88 | –
